Compound activity as filed in PubChem BioAssay.
Hits are enriched below; roughly 12% of the tested compounds scored in any of these assays.
L major viab: reduces viability of Leishmania major promastigotes; resazurin fluorescence viability; inhibition, % at 10 µM; 200,000 tested, 9% active; AID 1063; in the data active = inhibition above about 50%;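 also: promastigotes grown with compound for 44 hours at 28 °C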
Autophagy HCS: alters autophagy in cells; MEF GFP-LC3 puncta imaging; test concentration mostly 10 µM; calls only at 10 µM (by protocol); 190,000 tested, 0.98% active;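 active = percentage of spot-positive cells more than 3 SD above its plate mean, without a fluorescence outlier flag or 80% toxicity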;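 also: spot-positive cell cutoff set from DMSO-treated cells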
CHOP inhibitor: inhibitors of CHOP induction in ER stress response. 220,000 tested, 3.8% active. inhibition, % at 10 µM. CHO-K1 CHOP-promoter luciferase, tunicamycin-induced, 15-18 h. AID 2732;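 active = compounds that reduced the stress-induced luciferase reporter signal by more than about 70% of percent inhibition, limit read from the data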;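 also: 0% = tunicamycin plus vehicle and 100% = wells without tunicamycin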
MT stabilize HCS: microtubule stabilizers in HeLa cells; % tubulin-high responders, % at 10 µM; HeLa tubulin immunostaining HCS, 24 h; share of cells brighter than vehicle mean+2SD; 200,000 tested, 0.83% active;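 active = plate Z-score above 3 for both tubulin-high and condensed-nucleus cell shares, with cell loss under 80%, at 10 µM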;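 also: anti alpha tubulin signal scored within the nucleus-defined area of each cell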
bCat nuc transl: modulators of beta-catenin nuclear translocation | HeLa beta-catenin nuclear translocation, immunofluorescence imaging | 190,000 tested, 0.3% active | nuclear translocation activity, % at 5 µM;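 active = nuclear translocation activity above 50% at 5 µM, with a well cell count of 50 or more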;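 also: per-cell ratio of nuclear to cytoplasmic median beta-catenin stain intensity; plate controls were DMSO negative control for no effect and GSK-3 inhibitor IX positive control for full effect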
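System: HeLa cells, endogenous beta-catenin; compound dosing: 5 µM primary single dose, 0.1% DMSO, 0.02–20 µM confirmation series; incubation: 24 h compound exposure at 37°C, 5% CO2; signal: beta-catenin immunofluorescence imaging with DAPI; evaluation: % activation, nuclear-to-cytoplasmic median beta-catenin signal ratio per cell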
Dynein cargo inh: dynein cargo transport inhibition | 3617.4 mouse cells, GR-EGFP nuclear translocation imaging; test concentration mostly 20 µM; stimulated with dexamethasone, 1 µM; stronger effect = lower value | AID 1381 | z-score, hits read low | 220,000 tested, 0.47% active;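 active = plate z-score of nuclear minus cytoplasmic receptor signal below a set negative limit, without overly bright fluorescence or cell loss, cut at about -3.5 in these data, passing the limit was not always enough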;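 also: z-score of nuclear minus cytoplasmic ring GR-EGFP intensity difference per well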
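Buffer or medium: tet-free medium with charcoal-stripped serum / Also added: dexamethasone agonist, 1.0 µM final, for 30 min / Timing: induction 48 h, compound 1 h, agonist 30 min / Measured by: high-content fluorescence imaging after fixation / Read-out: nuclear-to-cytoplasmic GR-EGFP distribution per well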
* marks the source's active call; other numbers are inactive results; i = inactive; nt = not tested or not shown; + = active, no number.

SMILES	L major viab	Autophagy HCS	CHOP inhibitor	MT stabilize HCS	bCat nuc transl	Dynein cargo inh
COc1ccc(N=c2cc(-c3ccc(OC)cc3)oc3ccccc23)cc1	41.9	i	26.2	3.7	2.7	0.456
O=C1/C(=C/c2cccnc2)Oc2cc(OS(=O)(=O)c3ccccc3)ccc21	57.0*	i	30.3	2.3	nt	-0.0208
O=C(c1ccc(Cn2c(=S)[nH]c3cc4c(cc3c2=O)OCO4)cc1)N1CCN(c2ccccc2)CC1	15.4	i	57.7	2.6	-1.0	1.62
Cc1ccc(S(=O)(=O)c2nnn3c2nc(N2CCCCC2)c2ccccc23)cc1	61.8*	i	13.0	1.5	2.6	-0.0436
COc1ccc(CC2(CO)CCN(C/C=C/c3ccccc3OC)CC2)cc1	86.8*	i	50.0	3.6	3.1	-0.269
O=C(CSCc1ccc(Cl)cc1)Nc1ccc(-c2nnc(-c3ccccc3)o2)cc1	-5.2	+	67.5	5.7	1.8	-0.618
COC(=O)c1ccc2nc(C)cc(Nc3ccccc3C)c2c1	49.2	i	13.0	4.5	-3.8	0.116
CC(C)(C)n1nnnc1C(c1cccs1)N(Cc1cccnc1)Cc1ccccc1Cl (centres undefined)	100.1*	i	5.6	2.4	-0.8	-0.22
C=CCn1c(-c2ccccc2)nc2nc3ccccc3nc21	4.0	i	3.0	1.9	0.1	-0.027
c1ccc(Cn2c(-c3ccccc3)nc3nc4ccccc4nc32)cc1	84.0*	i	47.5	2.2	-2.1	0.441
O=C(c1ccco1)N1CCN(C(c2ccc(F)cc2)c2nnnn2Cc2cccs2)CC1 (centres undefined)	37.4	i	26.6	1.5	-5.2	-0.286
O=C1CC(c2ccccc2)Cc2nc3ncnn3cc21 (centres undefined)	-0.7	i	22.1	3.4	0.5	0.272
COc1ccc(-c2cc3ccccc3n2CC(O)CN2CCCCC2)cc1 (centres undefined)	nt	nt	2.4	nt	0.9	-0.107
CC(CCc1ccccc1)N(C)CC(O)c1cccc([N+](=O)[O-])c1 (centres undefined)	nt	nt	25.9	nt	-0.8	-0.906
Cc1ccc(CNC(=O)CSc2nc3c(sc4ccccc43)c(=O)n2CCCN2CCCC2)cc1	100.5*	i	-27.2	3.1	-0.9	1.01
CC(C)[C@H](NC(=O)c1ccco1)C(=O)OCC(=O)Nc1ccccc1OC(F)F	-3.0	i	-20.3	2.2	-1.1	-1.88
Cc1cccc(C2Nc3ccccc3C(=O)N2CCc2ccccc2)n1 (centres undefined)	3.5	i	2.5	2.5	-4.1	-0.77
Cc1ccc(NC(=O)CSCCc2ccccn2)nc1	1.5	i	8.7	1.6	nt	2.32
CC(=O)c1cccc(NC(=O)Nc2cccs2)c1	-7.6	i	28.1	3.1	0.5	-0.292
CCN(CC)S(=O)(=O)c1cc(C)ccc1NC(=S)Nc1cccnc1	-1.6	i	47.6	1.7	-3.7	-0.233
OCC1(Cc2cccc(F)c2)CCN(Cc2ccc3cccc(F)c3n2)CC1	88.4*	+	20.7	1.7	0.3	0.182
C[C@H]1CCC[C@@]2(O[C@@H](CCO)C[C@@H](O)[C@@H]2O)O1	nt	nt	-1.6	nt	2.2	1.22
O=C(c1ccco1)N1CCN(C(c2cccs2)c2nnnn2C2CCCCC2)CC1 (centres undefined)	60.0*	i	6.1	2.0	-1.8	-0.252
CC(C)C(=O)NC(c1ccc(N(C)C)cc1)c1c(O)ccc2ccccc12 (centres undefined)	nt	nt	15.0	nt	1.0	-0.699
O=C(Nc1ncc(Cc2ccccc2Cl)s1)C1CCCO1 (centres undefined)	5.2	i	23.2	2.3	-1.2	0.0781
SMILES	L major viab	Autophagy HCS	CHOP inhibitor	MT stabilize HCS	bCat nuc transl	Dynein cargo inh
CCOc1ccc(N(CC(=O)NC2CCCC2)S(=O)(=O)c2c(C)noc2C)cc1	0.2	i	0.7	2.6	0.7	-0.302
O/N=C/c1cc(Br)ccc1OCc1ccccc1F	99.6*	i	nt	4.0	nt	-0.319
COc1ccccc1/C=N/NC(=O)CSc1cc(C)nc2ccccc12	12.8	i	6.7	27.3*	35.2	-0.901
CCOC(=O)c1ccc(N2NC(=O)/C(=C/c3ccc(OC(=O)c4ccco4)c(OC)c3)C2=O)cc1	60.7*	i	-7.5	1.3	-2.6	-1.12
COc1ccc(C2Nc3ccc4ccccc4c3-c3c2c(=O)oc2ccccc32)cc1 (centres undefined)	100.1*	i	66.1	2.6	-1.0	0.849
Cc1ccc(-c2[nH]c3ccccc3c2SCCNC(=O)c2ccc(S(=O)(=O)N3CCOCC3)cc2)cc1	99.5*	i	42.5	2.7	0.0	0.19
COc1ccc(CNCCc2ccccc2)cc1OCC(N)=O	-3.6	i	-9.2	1.0	0.3	-0.241
COc1cccc(C(c2nnnn2CC2CCCO2)N2CCN(C(=O)c3ccco3)CC2)c1OC (centres undefined)	-1.1	i	-2.7	3.7	0.3	-0.133
Cc1c(Cl)cccc1NC(=S)N(CCCN1CCOCC1)Cc1cccs1	13.7	i	14.5	3.4	-6.3	2.24
